In ChEMBL document CHEMBL1949557, “Discovery of INCB3284, a Potent, Selective, and Orally Bioavailable hCCR2 Antagonist” (ACS Med Chem Lett, 2011) one finds AUC/dose, IC50 and inhibition data, which are given here for 25 compounds.

One series relates to Mus musculus. As to the kind of experiment: Dose normalized AUC in mouse at 10 mg/kg, po. The class given is ADME, organism-based. The arrangement: dose 10 mg/kg, route oral. Conditions: in vivo. In short, it runs like this: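 Mouse oral PK screen by cassette dosing at 10 mg/kg, three animals per cassette. AUC is dose-normalized.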
Series [1] has as its target T1, C-C chemokine receptor type 2 (Homo sapiens, UniProt P41597). Description: Displacement of [125I]MCP1 from CCR2 in human PBMC after 30 mins by gamma counter. In general terms: In a radioligand displacement assay an active substance lowers the binding of a labelled ligand.
Target sequence in this assay (P41597 whole entry): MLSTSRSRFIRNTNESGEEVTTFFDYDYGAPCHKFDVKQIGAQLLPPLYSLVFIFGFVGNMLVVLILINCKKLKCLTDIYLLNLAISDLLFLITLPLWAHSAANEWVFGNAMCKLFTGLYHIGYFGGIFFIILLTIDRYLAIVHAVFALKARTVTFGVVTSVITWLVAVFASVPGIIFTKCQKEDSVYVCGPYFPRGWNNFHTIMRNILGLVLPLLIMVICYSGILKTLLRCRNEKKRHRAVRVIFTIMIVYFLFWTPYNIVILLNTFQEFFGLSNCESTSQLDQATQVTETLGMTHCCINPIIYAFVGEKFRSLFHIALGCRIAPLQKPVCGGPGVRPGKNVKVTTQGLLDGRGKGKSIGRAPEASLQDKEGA
The target of series [2] is T1, C-C chemokine receptor type 2. As to the kind of experiment: Displacement of [125I]MCP1 from CCR2 in human PBMC at 1 uM after 30 mins by gamma counter.
Target sequence in this assay (P41597 whole entry, looked up): as the sequence (P41597 whole entry) above
Series [3] concerns the target C-C chemokine receptor type 2 (Mus musculus, UniProt P51683). As to the kind of experiment: Displacement of [125I]MCP1 from mouse CCR2 after 30 mins by gamma counter.

Chain of C-C chemokine receptor type 2 (Mus musculus, UniProt P51683) (P51683 whole entry): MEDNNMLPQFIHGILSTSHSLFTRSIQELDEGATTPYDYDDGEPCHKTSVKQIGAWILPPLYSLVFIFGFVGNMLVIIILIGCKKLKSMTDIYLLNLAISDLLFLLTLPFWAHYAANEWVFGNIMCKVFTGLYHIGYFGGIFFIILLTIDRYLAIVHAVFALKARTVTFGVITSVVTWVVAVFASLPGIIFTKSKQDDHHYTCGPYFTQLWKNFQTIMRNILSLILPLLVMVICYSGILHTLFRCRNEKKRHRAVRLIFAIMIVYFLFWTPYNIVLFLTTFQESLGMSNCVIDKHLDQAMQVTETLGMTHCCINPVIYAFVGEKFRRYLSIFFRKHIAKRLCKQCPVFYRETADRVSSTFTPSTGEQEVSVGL

For orientation: IC50 means the concentration needed to halve the response being measured. Read a high IC50 as a need for much substance. As for `O=C(CNC(=O)c1cccc(C(F)(F)F)c1)N[C@@H]1CCN([C@H]2CC[C@@](O)(c3ccncc3)CC2)C1`, the AUC/dose with Mus musculus stood at 100 nM·h. The 50% inhibitory concentration (IC50) in series [1] was 4.3 nM.

In the case of `CCOc1ccc([C@]2(O)CC[C@H](N3CC[C@@H](NC(=O)CNC(=O)c4cccc(C(F)(F)F)c4)C3)CC2)cn1`, the AUC/dose in the series with Mus musculus was 287 nM·h. The compound further registered an IC50 in series [1] of 3.2 nM. What is called inhibition is the change of the read-out against control, counted positive when it falls. In series [2], `COc1ccc([C@]2(O)CC[C@@H](N3CC[C@@H](NC(=O)CNC(=O)c4cccc(C(F)(F)F)c4)C3)CC2)cn1` gave an inhibition of less than 50%. Turning to `O=C(CNC(=O)c1cccc(C(F)(F)F)c1)N[C@@H]1CCN([C@H]2CC[C@](O)(c3ccncn3)CC2)C1`, the inhibition in series [2] was less than 50%. Still for that read-out and setting: then `O=C(CNC(=O)c1cccc(C(F)(F)F)c1)N[C@@H]1CCN([C@H]2CC[C@](O)(c3cncnc3)CC2)C1`, with less than 50%. Turning to `O=C(CNC(=O)c1cccc(C(F)(F)F)c1)N[C@@H]1CCN([C@H]2CC[C@@](O)(c3ncccn3)CC2)C1`, the AUC/dose in the series on Mus musculus worked out at 1442 nM·h. The same compound gave a half-maximal inhibitory concentration (IC50) in series [1] of 10.3 nM. On to `O=C(CNC(=O)c1cccc(C(F)(F)F)c1)N[C@@H]1CCN([C@H]2CC[C@](O)(c3cccnc3)CC2)C1`, for which the inhibition in series [2] is less than 50%. In the case of `O=C(CNC(=O)c1cccc(C(F)(F)F)c1)N[C@@H]1CCN([C@H]2CC[C@@](O)(c3cnccn3)CC2)C1`, the AUC/dose in the series with Mus musculus is 1550 nM·h. In addition, the 50% inhibitory concentration (IC50) in series [1] was determined as 10.9 nM.

For the compound `O=C(CNC(=O)c1cccc(C(F)(F)F)c1)N[C@@H]1CCN([C@H]2CC[C@@](O)(c3cccnc3)CC2)C1`, the AUC/dose in the series on Mus musculus turned out to be 50 nM·h. The compound also came in with an IC50 in series [1] of 2.6 nM. The matching figures for `Cc1ccc([C@]2(O)CC[C@H](N3CC[C@@H](NC(=O)CNC(=O)c4cccc(C(F)(F)F)c4)C3)CC2)cn1`: 127 nM·h and 2.4 nM. With `Cc1ccc([C@]2(O)CC[C@H](N3CC[C@@H](NC(=O)CNC(=O)c4cccc(C(F)(F)F)c4)C3)CC2)cc1`, the IC50 came out at 18 nM in series [3] and 1 nM in series [1]. In the series on Mus musculus, `O=C(CNC(=O)c1cccc(C(F)(F)F)c1)N[C@@H]1CCN([C@H]2CC[C@@](O)(c3ccnnc3)CC2)C1` yielded an AUC/dose of 80 nM·h. In series [1], this compound displayed an IC50 of 4.9 nM. In the case of `O=C(CNC(=O)c1cccc(C(F)(F)F)c1)N[C@@H]1CCN([C@H]2CC[C@@](O)(c3ccncn3)CC2)C1`, in the series with Mus musculus, the AUC/dose came to 930 nM·h. Further, the IC50 in series [1] is 7.8 nM. In turn, `O=C(CNC(=O)c1cccc(C(F)(F)F)c1)N[C@@H]1CCN([C@H]2CC[C@](O)(c3ccccn3)CC2)C1` registered an inhibition in series [2] of less than 50%.

In turn, `O=C(CNC(=O)c1cccc(C(F)(F)F)c1)N[C@@H]1CCN([C@H]2CC[C@](O)(c3cnccn3)CC2)C1` showed an inhibition in series [2] of less than 50%. Consider `Cc1ccc([C@]2(O)CC[C@H](N3CC[C@H](NC(=O)CNC(=O)c4cccc(C(F)(F)F)c4)C3)CC2)cc1`, for which the IC50 in series [1] is greater than 1000 nM.

On to `O=C(CNC(=O)c1cccc(C(F)(F)F)c1)N[C@@H]1CCN([C@H]2CC[C@](O)(c3ccnnc3)CC2)C1`, for which, in series [2], the inhibition was less than 50%. With `O=C(CNC(=O)c1cccc(C(F)(F)F)c1)N[C@@H]1CCN([C@H]2CC[C@@](O)(c3cccnn3)CC2)C1`, the AUC/dose with Mus musculus turned out to be 155 nM·h. This compound also returned an IC50 in series [1] of 7.3 nM. With `O=C(CNC(=O)c1cccc(C(F)(F)F)c1)N[C@@H]1CCN([C@H]2CC[C@@](O)(c3cncnc3)CC2)C1`, the IC50 in series [1] came out at 14 nM. As for `O=C(CNC(=O)c1cccc(C(F)(F)F)c1)N[C@@H]1CCN([C@H]2CC[C@](O)(c3ccncc3)CC2)C1` (mixture of isomers), the inhibition in series [2] is less than 50%.

The compound `O=C(CNC(=O)c1cccc(C(F)(F)F)c1)N[C@@H]1CCN([C@H]2CC[C@@](O)(c3ccccn3)CC2)C1` returned an AUC/dose in the series with Mus musculus of 2812 nM·h. In series [1], this compound had an IC50 of 3.2 nM. `CCOc1ccc([C@]2(O)CC[C@@H](N3CC[C@@H](NC(=O)CNC(=O)c4cccc(C(F)(F)F)c4)C3)CC2)cn1` came in with an inhibition in series [2] of less than 50%. Still for that read-out and setting: under `Cc1ccc([C@]2(O)CC[C@@H](N3CC[C@@H](NC(=O)CNC(=O)c4cccc(C(F)(F)F)c4)C3)CC2)cn1` stands less than 50%; under `O=C(CNC(=O)c1cccc(C(F)(F)F)c1)N[C@@H]1CCN([C@H]2CC[C@](O)(c3cccnn3)CC2)C1`, less than 50%; under `O=C(CNC(=O)c1cccc(C(F)(F)F)c1)N[C@@H]1CCN([C@H]2CC[C@](O)(c3ncccn3)CC2)C1`, less than 50%.
